Test results: PMC9123937 (International Journal of Nanomedicine, 2022)

How the values were obtained:
[1] = system: MHCC-97H cells; assay: Cytotoxicity study; format: cell-based; conditions: Homo sapiens, MHCC97H, 96 h, read-out: 96-hour inhibition rate
Procedure, shortened: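 MHCC-97H cells seeded at 3×10^3 cells/well in 96-well plates and cultured 24 h. Test compound added at final 0, 6.25, 12.5, 25, 50 or 100 μg/mL for 24, 48, 72 or 96 h at 37°C, with 0.1% DMSO as negative control. MTT (5 mg/mL stock) added for 3.5 h at 37°C, formazan dissolved in DMSO, absorbance read at 490 nm.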

[2] = system: MHCC-97H cells; assay: Apoptosis assay; format: cell-based, human; conditions: 24 h
Procedure, shortened: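 MHCC-97H cells (high-glucose DMEM, 10% FBS, 37°C, 5% CO2) seeded at 2×10^5 cells/well in 6-well plates and cultured 24 h. Test compound added at 5, 10 or 20 μmol/L for a further 24 h, with 0.1% DMSO and medium controls. Harvested cells stained with Annexin V-FITC and PI for 15 min in the dark in binding buffer, then analysed by flow cytometry.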

Compound: COc1cc(/C=C/C(=O)CC(=O)/C=C/c2ccc(O)c(OC)c2)ccc1O [CU, curcumin]
- inhibition at 100 µg/mL [1]: 68.2 ± 1.19%
- apoptosis rate ([2]; 5 μmol/L): 17.29 ± 0.66%
- apoptosis rate ([2]; 10 μmol/L): 25.74 ± 0.61%
- apoptosis rate ([2]; 20 μmol/L): 33.11 ± 1.00%
